From ChEMBL document CHEMBL1148626, “Synthesis and biological evaluation of novel, peripherally selective chromanyl imidazolethione-based inhibitors of dopamine beta-hydroxylase” (2006)
The source made the active and inactive calls. The calls are words filed in the database; no cut-off is given here.

Key:
[1] = biological target: T1, Dopamine beta-hydroxylase (Homo sapiens) (UniProt P09172); assay: Effect on DBH activity in presence of dopamine by measuring Noradrenaline level; format: functional; set-up: concentration or dose not given beside the values
T1 sequence (whole entry): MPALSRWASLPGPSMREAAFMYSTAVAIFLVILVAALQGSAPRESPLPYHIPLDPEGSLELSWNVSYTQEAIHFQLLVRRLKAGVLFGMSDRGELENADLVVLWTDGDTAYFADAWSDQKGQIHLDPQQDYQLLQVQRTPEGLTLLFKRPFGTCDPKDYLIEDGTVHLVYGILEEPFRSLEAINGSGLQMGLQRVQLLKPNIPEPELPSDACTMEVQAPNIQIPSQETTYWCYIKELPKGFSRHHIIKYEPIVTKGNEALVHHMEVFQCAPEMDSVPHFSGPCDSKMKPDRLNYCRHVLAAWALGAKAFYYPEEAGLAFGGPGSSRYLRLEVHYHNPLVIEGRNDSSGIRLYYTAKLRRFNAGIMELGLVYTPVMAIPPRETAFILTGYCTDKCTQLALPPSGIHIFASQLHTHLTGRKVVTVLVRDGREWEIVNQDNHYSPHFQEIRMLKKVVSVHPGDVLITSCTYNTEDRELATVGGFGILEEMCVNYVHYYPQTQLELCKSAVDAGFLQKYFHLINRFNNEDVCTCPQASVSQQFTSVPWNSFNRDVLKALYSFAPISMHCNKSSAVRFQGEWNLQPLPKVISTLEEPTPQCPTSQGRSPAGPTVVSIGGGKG
Procedure, shortened: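 Inhibitor at 5 µM in 200 mM sodium acetate pH 5.0 containing N-ethylmaleimide, CuSO4, catalase, pargyline, fumarate and 20 mM ascorbate. Preincubated 20 min at 37 °C, then dopamine added as substrate and reacted 45 min at 37 °C. Stopped with perchloric acid and filtered. Noradrenaline formed quantified by HPLC-ECD (0.75 V). Residual activity given as % of control, mean ± SEM of three experiments.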

Mus musculus [2] = assay: Decrease in noradrenaline tissue levels in mice heart at 100 mg/kg, po after 18 hrs; format: functional, organism-based; set-up: dose 100 mg/kg; settings: NMR1
Procedure, shortened: (§1)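 Male NMRI mice housed 10 per cage on a 12 h light/dark cycle at 22 °C. Compound given at 100 mg/kg by oral gavage in water vehicle. Animals decapitated at set times postdose; heart tissue held in 0.2 M perchloric acid for 12 h at 4 °C in the dark, then filtered. NA measured by HPLC with electrochemical detection. Expressed as % of vehicle control, mean ± SEM, n=4 per group.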

Mus musculus [3] = assay: Effect on recovery of noradrenaline levels in mice at 100 mg/kg after 24 hrs; format: functional; procedure, shortened: as §1
Mus musculus [4] = species on record: Mus musculus; assay: Decrease in noradrenaline tissue levels in mouse brain parietal cortex after 9 hrs; format: functional, organism-based; settings: NMR1
Procedure, shortened: (§2)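 Male NMRI mice given test compound or vehicle (water) orally by gavage at a range of doses. At 9 h postdose, decapitation. Tissue (left ventricle or brain parietal cortex) weighed, held in 0.2 M perchloric acid 12 h at 4 °C in the dark, then filtered by centrifugation. Noradrenaline measured by HPLC with electrochemical detection. Value given as % of vehicle control.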

Mus musculus [5] = assay: Time for maximum effect for noradrenaline tissue reduction at 100 mg/kg, po; format: functional, organism-based; set-up: dose 100 mg/kg; settings: NMR1
Procedure, shortened: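 Mice given 100 mg/kg orally in water by gavage. Heart taken 6, 9, 18 and 24 h postdose and extracted in 0.2 M perchloric acid. Noradrenaline measured by HPLC with electrochemical detection, as % of control without inhibitor. Mean ± SEM, four animals per group. Time of maximum effect taken from the time course.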

Rattus norvegicus [6] = species on record: Rattus norvegicus; assay: Decrease in noradrenaline tissue levels in rat brain parietal and frontal cortex; format: functional, organism-based; settings: Wistar, Cerebral cortex
Procedure, shortened: (§3)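 Male Wistar rats dosed orally by gavage at 100 mg/kg, with water as vehicle. Killed by decapitation 9 h postdose. Frontal and parietal cortex, left atrium and left ventricle taken, extracted in 0.2 M perchloric acid (12 h, 4 °C, dark) and filtered. Noradrenaline by HPLC-electrochemical detection, as % of control without inhibitor. Mean ± SEM, four animals per group.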

Rattus norvegicus [7] = assay: Decrease in noradrenaline tissue levels in rat at 100 mg/kg, po after 9 hrs; format: functional, organism-based; set-up: dose 100 mg/kg; settings: Wistar; procedure, shortened: as §3
Mus musculus [8] = species on record: Mus musculus; assay: Effect on noradrenaline levels in mouse left ventricle after 9 hrs; format: functional, organism-based; settings: NMR1, Heart left ventricle; procedure, shortened: as §2

`NCCc1cnc(S)n1[C@H]1COc2c(O)cccc2C1` gave an Activity [1] of 125%.
`NCCc1cnc(S)n1[C@H]1COc2cc(F)c(F)cc2C1` gave an Activity [1] of 9.4%.
`NCCc1cnc(S)n1[C@H]1CCc2ccccc2C1` showed an Activity [1] of 16.8%.
In the case of `NCc1cnc(S)n1[C@H]1COc2c(F)cc(F)cc2C1`, the Activity [1] is reported as 4.1% and the Activity (Mus musculus [2]) is reported as “Active”.
For `NCCc1cnc(S)n1[C@H]1COc2ccc(O)cc2C1`, the Activity [1] was 0%.
`NCCc1cnc(S)n1[C@H]1COc2c(cccc2[N+](=O)[O-])C1` showed an Activity [1] of 53.2%.
Work on `NCCc1cnc(S)n1[C@H]1COc2ccc([N+](=O)[O-])cc2C1` yielded an Activity [1] of 94.8%.
With `CNCCc1cnc(S)n1[C@H]1COc2ccc(O)cc2C1` the Activity [1] was 15.5%.
Work on `NCc1cnc(S)n1[C@H]1COc2ccc(O)cc2C1` yielded an Activity [1] of 17.8%.
Work on `COc1cc(Cl)c2c(c1)C[C@@H](n1c(CCN)cnc1S)CO2` yielded an Activity [1] of 94%.
`COc1ccc2c(c1)CC(n1c(CCN)cnc1S)CS2` (stereo unspecified) was tested, and the Activity [1] was 99.4%.
`CNCCc1cnc(S)n1[C@H]1COc2ccccc2C1` gave an Activity [1] of 2.2%.
With `Cl.NCCc1cnc(S)n1[C@H]1COc2c(F)cc(F)cc2C1` the Activity (Mus musculus [3]) was 50%, the Activity (Mus musculus [4]) was “inactive” and the Tmax (Mus musculus [5]) was 9 h. The Activity (Rattus norvegicus [6]) was “inactive”, the Activity [1] was 3.3% and the Activity (Rattus norvegicus [7]) was “Active”. The Activity (Mus musculus [8]) was “Dose-dependent effect” and the Activity (Mus musculus [2]) was “Active”.
For `Cl.NCc1c[nH]c(=S)n1[C@H]1CCc2c(F)cc(F)cc2C1` [NEPICASTAT HYDROCHLORIDE], the Activity (Mus musculus [3]) was 50%, the Activity (Mus musculus [4]) was “Dose-dependent effect” and the Tmax (Mus musculus [5]) was 9 h. For the same compound, the Activity (Rattus norvegicus [6]) was “Active”, the Activity [1] was 0% and the Activity (Rattus norvegicus [7]) was “Active”. For the same compound, the Activity (Mus musculus [8]) was “Dose-dependent effect” and the Activity (Mus musculus [2]) was “Active”.
For `NCCc1cnc(S)n1[C@H]1COc2c(cc(F)c(F)c2F)C1`, the Activity [1] was 8.2%.
`NCCc1cnc(S)n1[C@H]1COc2cc(Cc3ccccc3)c(O)cc2C1` gave an Activity [1] of 86.1%.
In the case of `NCCc1cnc(S)n1[C@H]1COc2ccccc2C1`, the Activity [1] is reported as 3%.
Compound `NCc1cnc(S)n1[C@H]1COc2ccccc2C1` has an Activity [1] of 0%.
In the case of `COc1cc(Cl)cc2c1OC[C@H](n1c(CCN)cnc1S)C2`, the Activity [1] is reported as 36.7%.
Work on `CNCCc1c[nH]c(=S)n1[C@H]1COc2c(F)cc(F)cc2C1` yielded an Activity [1] of 2.6%.
For `NCCc1cnc(S)n1[C@H]1COc2c(F)cccc2C1`, the Activity [1] was 6.9%.
`NCCc1cnc(S)n1[C@H]1COc2ccc(F)cc2C1` was tested, and the Activity [1] was 8%.
In the case of `NCCc1cnc(S)n1[C@H]1CCc2c(F)cc(F)cc2C1`, the Activity [1] is reported as 1.6% and the Activity (Mus musculus [2]) is reported as “Active”.
`COc1cccc2c1OC[C@H](n1c(CCN)cnc1S)C2` showed an Activity [1] of 6.9%.
`COc1ccc2c(c1)C[C@@H](n1c(CCNCc3ccccc3)cnc1S)CO2` was tested, and the Activity [1] was 66%.
`Oc1ccc2c(c1)C[C@@H](n1c(CCNCc3ccccc3)cnc1S)CO2` was tested, and the Activity [1] was 4.5%.
`NCCc1cnc(S)n1[C@@H]1COc2c(F)cc(F)cc2C1` showed an Activity [1] of 50.2%.
For `NCCc1cnc(S)n1C1CSc2ccc(O)cc2C1` (stereo unspecified), the Activity [1] was 27.3%.
`NCCCc1cnc(S)n1[C@H]1CCc2c(F)cc(F)cc2C1` was tested, and the Activity [1] was 8.1%.
`COc1ccc2c(c1)C[C@@H](n1c(CCN)cnc1S)CO2` showed an Activity [1] of 54.5%.
